Hits are enriched below; roughly 4% of the tested compounds scored in any of these assays.
XBP1 UPR activ: activators of adaptive arm of unfolded protein response (XBP1). CHO-XBP1 luciferase reporter, IRE1-XBP1 UPR activation, luminescence; percent of tunicamycin response, DMSO as zero. activation, % at 20 µM. 330,000 compounds, 0.33% hits;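 active means versus positive control, 20 µM dose yields 30% or more activation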;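 further: 100% = tunicamycin at 10 µg/mL and 0% = DMSO only wells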
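Material: CHO cell line with stable XBP1 luciferase reporter; buffer or medium: F12 medium containing 10% fetal bovine serum; compound: single point, 20 µM final compound, 1% DMSO; incubation: 6 h treatment, 37 °C; measured by: glow luminescence from Steady-Glo reagent; evaluation: activation, % of tunicamycin; control set: tunicamycin high, DMSO low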
Exocytosis inh: blocks lytic granule exocytosis | TALL-104 LAMP-1 surface exposure, flow cytometry; cells stimulated with thapsigargin and PMA | AID 651702 | 360,000 compounds, 0.66% hits | inhibition, % at 10 µM;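 active means inhibition above about 55%, limit read from the data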
Mdm2 MdmX PPI: inhibitors of human Mdm2/MdmX interaction. O15151+Q00987. SaOS-2 split-luciferase Mdm2/MdmX complementation, luminescence. inhibition, % at 8 µM. 330,000 compounds, 3% hits;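 active means inhibition of at least 50% at 8 µM in the primary screen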
Target sequence (O15151 whole entry, looked up): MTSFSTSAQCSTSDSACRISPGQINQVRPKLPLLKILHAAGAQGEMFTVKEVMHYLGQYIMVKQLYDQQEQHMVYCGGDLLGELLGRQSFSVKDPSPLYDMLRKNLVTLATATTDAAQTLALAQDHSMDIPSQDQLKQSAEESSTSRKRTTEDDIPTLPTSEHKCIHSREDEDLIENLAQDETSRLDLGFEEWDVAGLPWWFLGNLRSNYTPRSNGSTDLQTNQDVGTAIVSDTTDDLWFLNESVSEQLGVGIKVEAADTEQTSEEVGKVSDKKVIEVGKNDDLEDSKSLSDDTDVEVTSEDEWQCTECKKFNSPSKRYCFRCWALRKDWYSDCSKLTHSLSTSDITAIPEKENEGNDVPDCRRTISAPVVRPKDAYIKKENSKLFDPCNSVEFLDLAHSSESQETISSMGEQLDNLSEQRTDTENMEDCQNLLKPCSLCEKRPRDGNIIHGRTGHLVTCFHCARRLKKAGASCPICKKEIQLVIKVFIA
Target sequence (Q00987 whole entry, looked up): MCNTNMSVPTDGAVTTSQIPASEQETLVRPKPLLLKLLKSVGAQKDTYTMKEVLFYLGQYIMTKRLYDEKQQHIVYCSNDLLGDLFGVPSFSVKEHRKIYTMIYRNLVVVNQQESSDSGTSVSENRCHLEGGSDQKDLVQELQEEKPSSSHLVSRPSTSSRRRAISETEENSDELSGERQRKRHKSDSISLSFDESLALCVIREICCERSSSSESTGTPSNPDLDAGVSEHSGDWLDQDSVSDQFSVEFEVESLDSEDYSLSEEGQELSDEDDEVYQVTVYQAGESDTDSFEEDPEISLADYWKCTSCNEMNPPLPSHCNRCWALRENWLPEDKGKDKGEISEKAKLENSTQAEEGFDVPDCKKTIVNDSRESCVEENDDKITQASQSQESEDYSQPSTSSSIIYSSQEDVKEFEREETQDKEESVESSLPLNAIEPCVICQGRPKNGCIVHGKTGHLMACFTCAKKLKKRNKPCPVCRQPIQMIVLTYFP
UPR CHOP act: activators of apoptotic arm of unfolded protein response (CHOP). CHO-CHOP luciferase reporter, UPR activation, luminescence; percent of tunicamycin response over DMSO baseline. activation, % at 10 µM. 330,000 compounds, 0.34% hits;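 active means at 10 µM dose, activation of 40% or more, normalized to positive control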;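 further: 100% = tunicamycin at 10 µg/mL and 0% = DMSO alone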
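Dosing – one dose, 10 µM in 0.5% DMSO · System – CHO-CHOP cells, stable luciferase reporter of PERK-eIF2a-CHOP signalling · Input – 500 cells/well · Control set – tunicamycin 10 µg/mL final as positive, DMSO-only wells as negative · Timing – 6 h compound treatment, 37 °C · Measure – % activation vs tunicamycin · Technique – luminescence read with Steady-Glo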
ABHD5 PLIN5 PPI: ABHD5-PLIN5 protein interaction inhibition. Q00G26+Q8WTS1. Split G. princeps luciferase complementation, luminescence, 4 h. inhibition, % at 4 µM. 360,000 compounds, 0.78% hits;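 active means inhibition above the mean inhibition across every tested compound plus 3 SD, cut at about 22% in these data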;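 further: 0% = DMSO only wells and the 100% control is not disclosed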
Mdm2-MdmX conf: confirmation of human Mdm2/MdmX interaction inhibitors | inhibition, % at 8 µM | AID 489028 | Mdm2-MdmX binding, luminescent assay | 10,000 compounds, 55% hits | shares compounds with Mdm2 MdmX PPI; in the data active means inhibition above about 40%
Full FLuc ctr: counter-screen for Mdm2/MdmX inhibitors: full-length luciferase. AID 504607. 6,200 compounds, 77% hits. shares compounds with Mdm2 MdmX PPI. SaOS-2 full-length luciferase counterscreen, luminescence. inhibition, % at 8 µM;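 active means mean inhibition at 8 µM reaching about 37%, which flags the compound as non-specific, limit read from the data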;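 further: p53-null SaOS-2 cells with luciferase driven by a doxycycline-inducible promoter; compound on cells about two nights before reading with doxycycline added after day one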
Active calls of the source: *; x = not tested or not shown.

SMILES	XBP1 UPR activ	Exocytosis inh	Mdm2 MdmX PPI	UPR CHOP act	ABHD5 PLIN5 PPI	Mdm2-MdmX conf	Full FLuc ctr
COc1ccc(-c2cc(=O)oc3c(C)c(OCC(=O)Nc4cccnc4)ccc23)cc1	-1	-4	51*	5	-4	-7	x
COc1ccc(/C=N/NC(=O)c2nc(-c3ccccc3)cc(-c3ccccc3)n2)cc1	6	-1	18	8	5	x	x
COc1cccc(-n2c(SCC(=O)N3CCOCC3)nnc2-c2c[nH]c3ccccc23)c1	-1	-4	1	0	11	x	x
Cc1ccc(NS(=O)(=O)c2ccc(Cl)c(C(=O)Nc3ccccc3-c3nc4ccccc4[nH]3)c2)cc1C	2	14	61*	2	-8	77*	51*
O=C(N/N=C/c1ccc(O)c(O)c1)c1cccc(S(=O)(=O)N2CCCCC2)c1	1	-2	-3	0	3	x	x
COc1cc(C(C[N+](=O)[O-])c2c(-c3ccccc3)cc3ccccn23)cc(OC)c1OC (stereo not given)	-4	7	55*	32	10	15	x
C(=N\n1cnnc1)/c1cn(Cc2ccccc2)c2ccccc12	4	0	14	-3	6	x	x
Cc1ccc(C)c(C(=O)O/N=C(\N)c2ccc(Br)cc2)c1	0	-1	57*	0	0	54*	104*
Cc1cccc(N/C(N)=N/c2nc(CSc3ccc(Cl)cc3)cc(=O)[nH]2)c1	38*	x	68*	17	x	7	x
N/C(=N\OC(=O)/C=C/c1ccccc1)c1ccccc1	-2	-2	-39	0	-4	x	x
COc1cccc(/C=N/Nc2ncnc3c2ncn3Cc2ccccc2)c1O	2	5	82*	0	2	82*	63*
CCN(Cc1ccccc1)C(=O)c1ccc(C)c(S(=O)(=O)N2CCCCC2)c1	-2	5	6	-1	-5	x	x
c1ccc(C2=Nn3c(Cn4nnc5ccccc54)nnc3SC2)cc1	4	5	-14	0	6	x	x
Cc1cc(C)c(S(=O)(=O)/N=C2\C=C(Nc3ccc(C(=O)O)cc3)C(=O)c3ccccc32)c(C)c1	-10	8	78*	36	-8	68*	51*
CCOC(=O)c1c(CSc2nc(C)cc(C)c2C#N)n(C)c2cc(Br)c(OC(C)=O)cc12	4	-3	72*	1	0	23	x
Cc1ccc(NC(=O)c2csnn2)c(C)c1	0	-2	16	0	0	x	x
Cc1n[nH]c(=S)n1/N=C/c1ccc(-c2ccc(Cl)cc2)o1	3	-4	94*	3	2	-3	x
CC(NC(=O)CSc1ncccn1)c1ccc(Cl)cc1Cl (stereo not given)	3	3	-10	0	0	x	x
CN(C)CC(O)COc1cc2ccccc2cc1C(=O)N1CCCCC1 (stereo not given)	0	-5	-19	-1	-1	x	x
CN(C)C(=O)NC(Nc1cccc([N+](=O)[O-])c1)C(Cl)(Cl)Cl (stereo not given)	1	3	12	-2	-3	x	x
COc1ccc(Cl)cc1NC(=O)CN(C)CC(=O)N1CC(=O)Nc2ccccc21	-3	-11	28	0	-1	x	x
COc1ccc2sc(-c3ccc(SC)cc3)c(-c3ccc(O)cc3)c2c1	14	4	54*	3	-10	29	x
Cc1cccc(N2CCN(C(=O)c3ccc(Cl)c(S(=O)(=O)NCc4ccco4)c3)CC2)c1C	-2	4	70*	-2	6	74*	42*
O=C(NCc1ccc(F)cc1)C(=O)Nc1nc(C23CC4CC(CC(C4)C2)C3)cs1	2	5	59*	3	0	30	x
Cc1nnc(SCCn2c(N3CCCCC3)nc3c2c(=O)[nH]c(=O)n3C)s1	-2	0	3	1	-6	x	x
COc1ccc(C2CC(c3cccs3)=NN2C(=O)c2ccccc2)cc1OC (stereo not given)	0	-10	17	1	1	x	x
Cc1c(O)ccc(C(=O)COc2ccc(F)cc2)c1O	-2	-3	-78	4	-3	x	x
